Screening results (PubChem)
ALR inh: human ALR oxidase inhibition via reduced H2O2 | P55789 | purified ALR, DTT oxidation, H2O2 HRP-luminol luminescence | inhibition, % (test concentration not listed) | hit rate 3.8% among 290,000;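 active means mean replicate inhibition above about 79%, with every replicate also reaching it, limit read from the data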
Target sequence (P55789 whole entry, looked up): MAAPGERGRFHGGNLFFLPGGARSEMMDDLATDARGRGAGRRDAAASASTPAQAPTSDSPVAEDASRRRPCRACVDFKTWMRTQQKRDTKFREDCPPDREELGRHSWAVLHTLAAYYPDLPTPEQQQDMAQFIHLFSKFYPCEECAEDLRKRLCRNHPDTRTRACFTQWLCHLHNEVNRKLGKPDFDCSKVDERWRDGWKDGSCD
T cell modulator: T cell immune modulation candidate; hit rate 0.068% among 330,000; 2C CD8+ T cell-vesicle binding, flow cytometry; stronger effect = lower value; AID 2052; response (vesicle binding), % at 7 µM;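 active means response, share of CD8 T cells binding vesicles, and their 90th percentile fluorescence all below set limits, cut at about 80% in these data, passing the limit was not always enough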;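 further: values below 100% mean blocked vesicle binding to the CD8+ T cells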
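Assay system: 2C TCR transgenic mouse naive CD8+ T cells, MACS-purified | Read-out: CD8+ gate FL2 mean fluorescence as % of same-row positive control | Signal: High-throughput flow cytometry with anti-B7-1 and anti-CD8 staining | Timing: Binding step 1.5 h, 37 °C, antibody labelling 20 min, ice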
Glyco luc inh: blocks N-linked glycosylation in D54 reporter cells | D54 ERlucT glycosylation luciferase reporter, 24 h; percent of 100 nM tunicamycin response | AID 588692 | hit rate 0.23% among 360,000 | reporter increase, % at 12.5 µM;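 active means mean luciferase reporter signal, scaled so untreated is 0 and the glycosylation-blocking control 100, at or above a set limit in every replicate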;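 further: luciferase carries N-glycosylation sites so blocking glycosylation raises the light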
A number is an active result; . = inactive; ? = inconclusive; / = not tested or not shown. The sample as a whole holds a higher share of hits than the screen did.

SMILES	ALR inh	T cell modulator	Glyco luc inh
COc1ccc(C)cc1NC(=O)c1nn(C)cc1Br	.	.	.
COc1ccccc1C1Nc2ccccc2NC2=C1C(=O)CC(C)(C)C2 (stereo not given)	99	.	.
O=C(NC(=S)N1CCN(c2ccccc2)CC1)c1ccco1	98.1	.	.
Cc1oc(-c2ccccc2F)nc1CS(=O)(=O)CC(=O)NCCCN1CC(C)CC(C)C1 (stereo not given)	.	.	.
Oc1[nH]c2ccccc2c1C=Nc1ccc2c(c1)OCCO2	/	/	.
CN1CCc2[nH]c3ccc(C(=O)NN)cc3c2C1	97.8	.	.
CCn1c(SCCC(=O)O)nnc1-c1cccnc1	.	.	.
Cc1cccc(NC(=O)COC(=O)Cc2cccs2)c1C	/	.	.
COC1CCN(C(=O)C2CCC(=O)N(CCc3cccc(F)c3)C2)CC1 (stereo not given)	.	.	.
Cn1c(-c2ccccc2)cnc1SCC(=O)N1CCCc2ccccc21	.	.	.
Cn1c(=O)c2c(-c3ccccc3)n(-c3cc(Cl)c([N+](=O)[O-])cc3O)cc2n(C)c1=O	/	/	.
Cc1cccc(-c2nc(CS(=O)CC(=O)NCc3ccco3)c(C)o2)c1 (stereo not given)	99	.	.
O=C(Cc1ccccc1[N+](=O)[O-])NCC(=O)c1ccc2c(c1)OCO2	/	/	.
OC1CCN(Cc2cccc(Oc3ccccc3)c2)CC1	98	.	.
O=C(CCc1ccccc1)NNC(=O)c1ccc(Cl)cc1	.	.	.
COc1ccc(Nc2c3c(nc4ccccc24)CCC3)cc1	99.4	.	.
COC(=O)c1cc(CSc2ncnc3sccc23)oc1C	?	.	.
Cc1ccc(Nc2ccc(NCc3ccccc3)nn2)cc1C	.	.	.
COCCNc1c2c(nc3ccccc13)CCC2	.	.	.
Cc1cc(C)n(CCC(=O)N2CCCC(N3CCN(c4cccc(Cl)c4)CC3)C2)n1 (stereo not given)	.	.	.
NNC(=O)c1ccc(O)cc1O	99	.	.
COc1ccc(Cc2c(C(C)(C)C)nc3c(C)cc(Br)cn23)c(C)c1	/	/	.
O=C(C[C@@H]1NS(=O)(=O)OC2CCCCC21)c1ccccc1 (stereo not given in full)	.	.	.
N#CCC(=O)Nc1ccc(C(=O)OCC(=O)Nc2ccccc2-c2ccccc2)cc1	98	.	.
N#CCC(=O)Nc1ccc(C(=O)OCC(=O)Nc2cc(-c3ccccc3)nn2-c2ccccc2)cc1	/	/	.
SMILES	ALR inh	T cell modulator	Glyco luc inh
N/C(=N\c1nc2ccccc2o1)NC(=O)c1ccccc1Br	/	.	.
Cc1cc(C(=O)N/N=C/c2c(C)[nH]c3ccccc23)n[nH]1	/	.	.
COC(=O)c1cccc(-c2ccc(C(c3c(C)[nH][nH]c3=O)c3c(C)[nH][nH]c3=O)o2)c1	.	.	?
CCOc1ccc(OCC(=O)N(CCC2=CCCCC2)c2c(N)n(Cc3ccccc3)c(=O)[nH]c2=O)cc1	/	.	80
O=C1[C@H]2[C@@H](c3ccc(F)cc3)N3C(=O)N(c4cccc(Cl)c4)C(=O)[C@@]3(Cc3ccccc3)[C@H]2C(=O)N1C1CCCCC1	.	.	72
CCOc1ccccc1N(CC(=O)Nc1ccccc1)S(=O)(=O)c1ccccc1	.	.	.
C[C@H](NC(=O)N1CCn2c1nc1ccccc12)C(=O)N1CCCCC1	.	.	.
COc1cccc(/C=N/NC(=O)CC2C(=O)NN=C2C)c1OC (stereo not given)	.	.	.
CCc1cc2c(=O)c(-c3nc(C)cs3)coc2cc1OC(C)C(=O)NCCO (stereo not given)	/	.	.
N#CCC(=O)Nc1ccc(C(=O)OCC(=O)NC2CCCCCC2)cc1	/	.	.
CC(OC(=O)CCCN=C1NS(=O)(=O)c2ccccc21)C(=O)Nc1ccc(F)c(F)c1F (stereo not given)	.	.	.
Cc1ccc(C(=O)Sc2cccccc2=O)cc1	99	.	.
C=CCN1C(=O)CSC1=Nc1ccc(O)cc1	99	.	.
COc1cccc(C(=O)NCC(=O)N/N=C/c2ccc3c(c2)OCO3)c1	.	.	.
CC1CC(C)CN(C(=O)C2CCN(S(=O)(=O)c3cccc4cccnc34)CC2)C1 (stereo not given)	.	.	.
CCNCC(=O)Nc1ccc(N2CCOCC2)cc1	.	.	.
Cc1occc1C(=O)NNC(=O)CN1C(=O)NC2(CCCCC2)C1=O	/	/	.
COc1ccccc1NS(=O)(=O)c1ccc(C)c(NS(=O)(=O)c2cc(C(=O)O)cc(C)c2C)c1	.	.	.
CCN(CC)C(=O)C1=C(C)N(Cc2ccc(OC)cc2)C(=O)C(CC(=O)NC2CCCCC2)C1 (stereo not given)	/	/	.
